For six compounds, Maximal efficacy, EC50 and IC50 results are on record in article PMC3517154 (ChemMedChem, 2011).

In one test the target is T1, PPARγ (Homo sapiens, UniProt P37231).
T1 sequence (P37231 1-505): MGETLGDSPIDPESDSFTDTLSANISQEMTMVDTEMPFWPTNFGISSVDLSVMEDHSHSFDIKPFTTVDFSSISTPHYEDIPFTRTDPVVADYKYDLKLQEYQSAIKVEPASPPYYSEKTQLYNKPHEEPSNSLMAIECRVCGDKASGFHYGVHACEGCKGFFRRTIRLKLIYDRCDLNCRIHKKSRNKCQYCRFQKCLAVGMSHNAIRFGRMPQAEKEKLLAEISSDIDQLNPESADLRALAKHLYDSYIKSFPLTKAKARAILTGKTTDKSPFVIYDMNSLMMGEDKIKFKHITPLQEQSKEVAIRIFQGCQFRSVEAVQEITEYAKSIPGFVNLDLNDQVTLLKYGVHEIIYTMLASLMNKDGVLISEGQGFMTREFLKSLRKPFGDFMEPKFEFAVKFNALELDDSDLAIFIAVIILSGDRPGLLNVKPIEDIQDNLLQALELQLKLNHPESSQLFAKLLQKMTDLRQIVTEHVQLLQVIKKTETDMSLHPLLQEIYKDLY
Nature of the test: Cell-based PPARγ transactivation assay. To be noted: for Maximal efficacy: compared to the reference full agonist (2, MRL20); for EC50: read-out: Cell-based EC50, Cos-1 cells, 3xPPRE luciferase reporter, full-length PPARγ, 24 h, dose-response. The procedure, abridged:
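Cos-1 cells, trypsinized, bulk reverse-transfected 24 h (FuGene6, lipid:DNA 3:1; DMEM + 10% FBS) with 1.5 μg 3xPPRE luciferase reporter plus 1.5 μg full-length PPARγ (pSport6). Replated at 10,000 cells/well, 4 h at 37°C, 5% CO2. Ten-point serial dilution, 5 μM – 200 pM, in triplicate, then 24 h. One-step luciferase reagent, luminescence read. Activity taken as fold over DMSO. Partial and full agonist controls, DMSO negative. EC50 from curve fit.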
(In a reporter assay the amount or activity of a reporter protein is the signal.)

A further test concerns the target T2, PPARγ LBD (Homo sapiens, UniProt P37231).
T2 sequence (P37231 238-503 limits assumed): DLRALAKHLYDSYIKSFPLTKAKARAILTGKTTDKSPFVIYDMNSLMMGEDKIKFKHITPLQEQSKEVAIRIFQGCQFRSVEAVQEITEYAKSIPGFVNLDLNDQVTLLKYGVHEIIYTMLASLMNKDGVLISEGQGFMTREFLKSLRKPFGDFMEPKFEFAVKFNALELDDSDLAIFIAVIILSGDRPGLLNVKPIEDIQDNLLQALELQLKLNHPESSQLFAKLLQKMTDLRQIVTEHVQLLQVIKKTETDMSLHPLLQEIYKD
Nature of the test: Fluorescence polarization. It is filed as binding. To be noted: read-out: FP Assay IC50; recombinant PPARγ LBD, 5 nM Fluoromone Green ligand, 25°C, 2 hours. The gist of the method:
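Competitive FP binding run per kit instructions. 20 ng recombinant PPARγ LBD plus 5 nM Fluoromone Green probe, mixed with an equal volume of screening buffer holding DMSO or test compound. Incubated 2 h at 25°C. Polarization read at 485 nm excitation and 535 nm emission. Rosiglitazone used as positive competitor. IC50 from dose-response curve fit.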

Turning to `COc1ccc2nc(N3C(=O)C(O)=C(C(=O)c4ccco4)C3c3ccc(C)o3)sc2c1` (stereo not drawn) [Compound 7], on PPARγ, the Maximal efficacy worked out at 41.14% and the EC50 was found to be 5000 nM. For the same compound, at PPARγ LBD, the IC50 is 5000 nM.

Consider `Cc1ccc2nc(N3C(=O)C(O)=C(C(=O)c4ccc(C)o4)C3c3ccco3)sc2c1` (stereo not drawn) [Compound 8], for which, on PPARγ, the Maximal efficacy amounted to 45.76% and the EC50 is 18000 nM. Moreover, the IC50 on PPARγ LBD is 22000 nM.

For `CC(=O)N1N=C(c2ccccc2)CC1c1cn(Cc2ccccc2)c2ccccc12` (stereo not drawn) [Compound 5], on PPARγ, the Maximal efficacy came out at 44.71% and the EC50 came to 1200 nM. Further, the IC50 on PPARγ LBD turned out to be 2000 nM.

For `COc1ccc(-c2nn(-c3ccccc3)cc2/C=C2/SC(=S)N(CCC(=O)O)C2=O)c(C)c1` [Compound 3], on PPARγ, the Maximal efficacy came out at 44.41% and the EC50 came out at 283 nM. Besides, the IC50 on PPARγ LBD is 152 nM.

`CCn1cnc2c1c(=O)n(Cc1cccc([N+](=O)[O-])c1)c(=O)n2Cc1ccccc1` [Compound 4]: on PPARγ, the Maximal efficacy stood at 64.11% and the EC50 was found to be 181 nM. Also, the IC50 on PPARγ LBD worked out at 173 nM.

For the compound `CCOc1ccc2nc(N3C(=O)C(O)=C(C(=O)c4ccco4)C3c3ccco3)sc2c1` (stereo not drawn) [Compound 6], at PPARγ, the Maximal efficacy was 37.04% and the EC50 was 1200 nM. Also, the IC50 on PPARγ LBD is 3000 nM.

As usually defined, the EC50 is the midpoint of the concentration-response curve. A word on the IC50: it is the concentration needed to halve the response being measured.
